Consider 42 molecules from ChEMBL document CHEMBL4004839, “Targeting Bacillosamine Biosynthesis in Bacterial Pathogens: Development of Inhibitors to a Bacterial Amino-Sugar Acetyltransferase from Campylobacter jejuni” (J Med Chem, 2017).

pIC50: −log10 of the molar value. Active and inactive are the calls of the source. No cut-off for these calls is given here.

In test [1] the target is T1, UDP-N-acetylbacillosamine N-acetyltransferase (Campylobacter jejuni subsp. jejuni serotype O:2 (strain ATCC 700819 /NCTC 11168), UniProt Q0P9D1).
T1 sequence (Q0P9D1 whole entry): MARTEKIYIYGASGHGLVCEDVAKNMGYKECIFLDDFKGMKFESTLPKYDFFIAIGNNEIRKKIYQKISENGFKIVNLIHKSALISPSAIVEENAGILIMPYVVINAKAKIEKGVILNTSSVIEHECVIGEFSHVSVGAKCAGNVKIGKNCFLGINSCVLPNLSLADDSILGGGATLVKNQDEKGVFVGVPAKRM
As to the kind of experiment: Inhibition of Campylobacter jejuni NCTC 11168 PglD acetyltransferase expressed in Escherichia coli BL-21(DE3) strain (Stratagene) assessed as release of CoASH preincubated for 30 mins followed by addition of 300 uM AcCoA and 500 uM UDP-4-aminosugar as substrate by Ellman's method. A digest of the protocol: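 Continuous DTNB read-out of CoASH release. Inhibitor (DMSO stock) preincubated 30 min at RT with PglD in 50 mM HEPES pH 7.8, 1 mM MgCl2, 0.05 mg/mL BSA, 0.001% Triton X-100. […] Initial rates over 5 min at RT, A412. IC50 derived.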

The target in test [2] is T2, UDP-N-acetylbacillosamine N-acetyltransferase (Campylobacter jejuni subsp. jejuni serotype O:2 (strain ATCC 700819 /NCTC 11168)) (UniProt Q0P9D1).
T2 sequence (whole entry): T1 sequence (Q0P9D1 whole entry)
As to the kind of experiment: Binding affinity to Campylobacter jejuni NCTC 11168 PglD acetyltransferase expressed in Escherichia coli BL-21(DE3) strain (Stratagene) assessed as change in melting temperature at 100 uM by Sypro orange dye-based differential scanning fluorimetry.

For test [3], the target named is T1, UDP-N-acetylbacillosamine N-acetyltransferase. As to the kind of experiment: Inhibition of Campylobacter jejuni NCTC 11168 PglD acetyltransferase expressed in Escherichia coli BL-21(DE3) strain (Stratagene) assessed as release of CoASH preincubated for 45 mins followed by addition of AcCoA and UDP-4-aminosugar measured after 30 mins by fragment-based high-throughput screening analysis. A digest of the protocol: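 End-point screen with compounds at 10 μM final. Started with 100 μM UDP-4-aminosugar, quenched at 30 min with 2 mM DTNB, 1 mM EDTA, 20% 1-propanol (final). Developed 5 min, read at 405 nm.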

Test [4] has the same target. As to the kind of experiment: Competitive inhibition of Campylobacter jejuni NCTC 11168 PglD acetyltransferase expressed in Escherichia coli BL-21(DE3) strain (Stratagene) assessed as release of CoASH preincubated for 30 mins followed by addition of UDP-4-aminosugar and 2 fold excess AcCoA as substrate by Ellman's method. A digest of the protocol:
(§1)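 Same continuous DTNB-coupled PglD assay: 30 min RT inhibitor–enzyme preincubation, 3 nM PglD, HEPES pH 7.8 buffer, A412 initial rates over 5 min. IC50 determined while raising one substrate above standard (300 μM AcCoA, 500 μM UDP-4-amino-sugar): AcCoA raised 2- or 5-fold, or UDP-4-amino-sugar raised to higher levels.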

The target of test [5] is T2, UDP-N-acetylbacillosamine N-acetyltransferase (Campylobacter jejuni subsp. jejuni serotype O:2 (strain ATCC 700819 /NCTC 11168)). As to the kind of experiment: Competitive inhibition of Campylobacter jejuni NCTC 11168 PglD acetyltransferase expressed in Escherichia coli BL-21(DE3) strain (Stratagene) assessed as release of CoASH preincubated for 30 mins followed by addition of AcCoA and higher levels of UDP-4-aminosugar as substrate by Ellman's method. A digest of the protocol: as §1

The target of test [6] is T1, UDP-N-acetylbacillosamine N-acetyltransferase. Put plainly: Competitive inhibition of Campylobacter jejuni NCTC 11168 PglD acetyltransferase expressed in Escherichia coli BL-21(DE3) strain (Stratagene) assessed as release of CoASH preincubated for 30 mins followed by addition of UDP-4-aminosugar and 5 fold excess AcCoA as substrate by Ellman's method. A digest of the protocol:
as §1

Test [7] deals with T2, UDP-N-acetylbacillosamine N-acetyltransferase (Campylobacter jejuni subsp. jejuni serotype O:2 (strain ATCC 700819 /NCTC 11168)). Put plainly: Effect on quaternary structure of Campylobacter jejuni NCTC 11168 PglD acetyltransferase expressed in Escherichia coli BL-21(DE3) strain (Stratagene) assessed as hydrodynamic radius of apo PgID at 250 uM by dynamic light scattering method (reference value: 34 Angstrom). Put shortly:
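DLS on 25 μM PglD with or without 250 μM inhibitor in 50 mM HEPES 7.5, 100 mM NaCl, 3% DMSO final. Scattering measured at 90° with 685 nm laser. Radius and polydispersity index derived with a Rayleigh scattering model.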

Test [8] has the same target. Put plainly: Effect on quaternary structure of Campylobacter jejuni NCTC 11168 PglD acetyltransferase expressed in Escherichia coli BL-21(DE3) strain (Stratagene) assessed as polydispersity index of PgID at 250 uM by dynamic light scattering method (reference value: 31%). A digest of the protocol: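 Recombinant C. jejuni PglD (His8-TEV construct, tag removed, Ni-NTA then size-exclusion purified) at 25 μM, with or without 250 μM inhibitor, in 50 mM HEPES 7.5, 100 mM NaCl, 3% DMSO final. Scattering measured at 90° with 685 nm laser; analysed with Rayleigh scattering model to give radius and polydispersity index.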

For the molecule `CNc1nc(CCc2cccc(F)c2)nc2sc(C(=O)O)c(C)c12`, the pIC50 in test [1] is 5.64. The ΔTm in test [2] came to 8.9 °C.

Turning to `Cc1c(C(=O)O)sc2nc(CCc3ccccc3)nc(NCCN)c12`, the pIC50 in test [1] was 5.80. For the same molecule, the ΔTm in test [2] stood at 3.6 °C. `CNc1nc(CCc2ccc3c(c2)OCO3)nc2sc(C(=O)O)c(C)c12`: the pIC50 in test [1] was 5.74. Further, in test [2], the ΔTm turned out to be 7.4 °C. As for `CO[C@@H](CNc1nc(C[C@@H](C)c2ccccc2)nc2sc(C(=O)O)c(C)c12)c1ccccc1`, the pIC50 in test [1] is 6.06.

`CNc1nc(CCc2cccc(OC)c2)nc2sc(C(=O)O)c(C)c12`: in test [1], the pIC50 is 5.96. Further, in test [2], the ΔTm came out at 8.4 °C. On to `O=C(O)c1cc(-c2ccco2)[nH]n1`, for which the pIC50 in test [3] is 2.08. Consider `Cc1c(C(=O)O)sc2nc(CCc3ccccc3)nc(NCCc3ccc(F)cc3)c12`, for which the pIC50 in test [1] is 6.38. Regarding `COc1cc(CCNc2nc(CCc3ccccc3)nc3sc(C(=O)O)c(C)c23)cc(OC)c1`, the pIC50 was 6.43 in test [1], 6.20 in test [4] and 5.85 in test [6]. In addition, the inhibition result in test [5] was “Active”. Regarding `Cc1c(C(=O)O)sc2nc(CCc3ccccc3)nc(NCCc3ccncc3)c12`, the pIC50 in test [1] is 6.41. Further, the ΔTm in test [2] came to 12 °C.

Regarding `Cc1c(C(=O)O)sc2nc(CCc3ccccc3)nc(NCc3ccccc3)c12`, in test [1], the pIC50 was 5.35. On to `Cc1c(C(=O)O)sc2nc[nH]c(=O)c12`, for which, in test [3], the pIC50 was 3.07. With `Cc1c(C(=O)O)sc2nc(CCc3ccccc3)nc(NCCc3ccccc3F)c12`, in test [1], the pIC50 is 6.32. Further, the thermal shift (ΔTm) in test [2] worked out at 13.2 °C. Take `CNc1nc(CCc2cccc(OC)c2)nc2cc(C(=O)O)sc12`: the pIC50 in test [1] was 5.85. The ΔTm in test [2] was 5.9 °C.

Consider `CNc1nc(CCCCc2ccccc2)nc2sc(C(=O)O)c(C)c12`, for which, in test [1], the pIC50 is 5.39. In addition, the ΔTm in test [2] amounted to 7.4 °C. `Cc1c(C(=O)O)sc2nc(CCc3ccccc3)nc(NCCc3ccccc3)c12`: the pIC50 in test [1] is 5.85. Besides, the ΔTm in test [2] is 13.2 °C.

In the case of `CC(=O)Nc1ccc(CCc2nc(NCCN)c3c(C)c(C(=O)O)sc3n2)cc1`, the pIC50 in test [1] was 5.85. The ΔTm in test [2] was found to be 5.3 °C. On the same counts, the results for `Cc1c(C(=O)O)sc2nc(CCc3ccccc3)nc(NCCc3cccnc3)c12` are 6.47 and 12 °C. For `Cc1c(C(=O)O)sc2nc(CCc3ccccc3)nc(NCCc3ccccn3)c12`, in test [1], the pIC50 was 6.38. Moreover, the ΔTm in test [2] was found to be 12.5 °C.

Turning to `CO[C@H](CNc1nc(CCc2ccc(NC(C)=O)cc2)nc2sc(C(=O)O)c(C)c12)c1ccccc1`, the Activity in test [7] turned out to be 36 Angstrom; in test [8], 24%. Further, the pIC50 in test [1] was 6.57. For the same molecule, the ΔTm in test [2] was 12.5 °C. For the molecule `CNc1nc(CCCc2ccccc2)nc2sc(C(=O)O)c(C)c12`, the pIC50 in test [1] is 5.36. For the same molecule, the ΔTm in test [2] was determined as 7.9 °C. Consider `COc1ccc(CCNc2nc(CCc3ccccc3)nc3sc(C(=O)O)c(C)c23)cc1`, for which, in test [1], the pIC50 was 6.27.

For `Cc1c(C(=O)O)sc2nc(C(C)C)[nH]c(=O)c12`, the pIC50 in test [3] was 3.91. For the molecule `CNc1nc(CCc2cccc(Cl)c2)nc2sc(C(=O)O)c(C)c12`, the pIC50 in test [1] was 5.68. The ΔTm in test [2] was determined as 9.4 °C. Take `Cc1ccccc1CCNc1nc(CCc2ccccc2)nc2sc(C(=O)O)c(C)c12`: the pIC50 in test [1] was 6.60. In addition, the ΔTm in test [2] turned out to be 14.3 °C. For `CO[C@H](CNc1nc(C[C@H](C)c2ccccc2)nc2sc(C(=O)O)c(C)c12)c1ccccc1`, in test [1], the pIC50 is 5.96. The ΔTm in test [2] is 10.4 °C.

On to `Cc1c(C(=O)O)sc2nc(CCc3ccccc3)nc(NCCc3ccc4c(c3)OCO4)c12`, for which the pIC50 in test [1] is 6.23. In addition, in test [2], the ΔTm came to 11.5 °C. Turning to `CNc1nc(CCc2cccc(NC(C)=O)c2)nc2sc(C(=O)O)c(C)c12`, the pIC50 in test [1] is 5.46.

Turning to `Cc1c(C(=O)O)sc2nc(CCc3ccccc3)nc(NCCc3cccc(F)c3)c12`, in test [1], the pIC50 is 6.41. For `CO[C@@H](CNc1nc(C[C@H](C)c2ccccc2)nc2sc(C(=O)O)c(C)c12)c1ccccc1`, the pIC50 in test [1] is 5.70. Further, in test [2], the ΔTm is 9.4 °C. Regarding `Cc1cccc(CCNc2nc(CCc3ccccc3)nc3sc(C(=O)O)c(C)c23)c1`, the pIC50 in test [1] is 6.38.

As to `COc1cccc(CCNc2nc(CCc3ccccc3)nc3sc(C(=O)O)c(C)c23)c1`, the pIC50 in test [1] was 6.35. As to `CNc1nc(CCc2ccccc2)nc2cc(C(=O)O)sc12`, the pIC50 in test [1] was 5.41. Moreover, the shift in melting temperature (ΔTm) in test [2] was determined as 4.8 °C. As for `Cc1c(C(=O)O)sc2nc(CCc3ccccc3)nc(NC3Cc4ccccc4C3)c12`, the pIC50 in test [1] is 6.00. Take `CO[C@H](CNc1nc(C[C@@H](C)c2ccccc2)nc2sc(C(=O)O)c(C)c12)c1ccccc1`: in test [1], the pIC50 was 6.38. For the same molecule, the ΔTm in test [2] is 9.9 °C.

In the case of `Cc1c(C(=O)O)sc2nc(/C=C/c3ccc4[nH]ccc4c3)[nH]c(=O)c12`, the pIC50 in test [3] was 6.00. As for `Cc1ccc(CCNc2nc(CCc3ccccc3)nc3sc(C(=O)O)c(C)c23)cc1`, the pIC50 in test [1] is 6.14.

Consider `CC(=O)Nc1ccc(CCc2nc(NCCc3ccccn3)c3c(C)c(C(=O)O)sc3n2)cc1`, for which the pIC50 in test [1] is 6.55. Besides, the ΔTm in test [2] was 11.5 °C.

Consider `CNc1nc(CCc2ccccc2NC(C)=O)nc2sc(C(=O)O)c(C)c12`, for which the pIC50 in test [1] is 5.05. As to `CNc1nc(CCc2cccc(C(F)(F)F)c2)nc2sc(C(=O)O)c(C)c12`, the pIC50 in test [1] was 5.34. For the same molecule, the ΔTm in test [2] is 7.4 °C.

Consider `COc1ccccc1CCNc1nc(CCc2ccccc2)nc2sc(C(=O)O)c(C)c12`, for which the pIC50 in test [1] is 6.32. Besides, in test [2], the ΔTm came out at 13.7 °C. Turning to `CNc1nc(CCc2ccccc2)nc2sc(C(=O)O)c(C)c12`, the pIC50 in test [1] is 5.66. The ΔTm in test [2] was determined as 7.4 °C. For the molecule `CNc1nc(CCc2ccc(NC(C)=O)cc2)nc2sc(C(=O)O)c(C)c12`, the pIC50 in test [1] is 5.62.
